Results published in ChEMBL document CHEMBL2375307, “Synthesis and identification of β-aryloxyquinoline based diversely fluorine substituted N-aryl quinolone derivatives as a new class of antimicrobial, antituberculosis and antioxidant agents” (Eur J Med Chem, 2013).
Converted amounts (≈) assume the structure as drawn.

How the values were obtained:
[1] = tested on: Mycobacterium tuberculosis; test: Antitubercular activity against Mycobacterium tuberculosis H37Rv assessed as growth inhibition at 250 ug/mL after 12 to 28 days by Lowenstein-Jensen method relative to control; assay type: functional; conditions: read-out: GI
In short: (§1)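 Modified Lowenstein-Jensen method. Compound at 250 in DMSO added to liquid L-J medium, then sterilized by inspissation and incubated 24 h at 37 °C. Streaked with H37Rv harvested in 0.85% saline (5 × 10⁴ bacilli/tube) and incubated at 37 °C. Colonies read at 12, 22 and 28 days versus drug-free control; no colonies or <20 colonies scored as inhibition.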

[2] = tested on: Mycobacterium tuberculosis; test: Antitubercular activity against Mycobacterium tuberculosis H37Rv assessed as growth inhibition after 12 to 28 days by Lowenstein-Jensen method; assay type: functional; in short: as §1
[3] = tested on: Clostridium tetani; test: Antibacterial activity against Clostridium tetani MTCC 449 assessed as growth inhibition after overnight incubation by NCCLS broth microdilution method; assay type: functional
[4] = Toxicity in brine shrimps cysts assessed as mortality at 20 ug/mL after 24 hrs relative to control; assay type: organism-based; conditions: artemia, in vivo
[5] = tested on: Escherichia coli; test: Antibacterial activity against Escherichia coli MTCC 443 assessed as growth inhibition after overnight incubation by NCCLS broth microdilution method; assay type: functional
In short: (§2)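 Broth microdilution per NCCLS in Mueller Hinton broth, compounds diluted in DMSO. Primary screen at 500, 250 and 200 µg/mL; actives retested at 100, 62.5, 50, 25 and 12.5 µg/mL. Tubes incubated overnight at 37 °C. […] Non-growing tubes subcultured overnight at 37 °C to judge bacteriostatic versus bactericidal action.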

[6] = tested on: Salmonella typhi; test: Antibacterial activity against Salmonella typhi MTCC 98 assessed as growth inhibition after overnight incubation by NCCLS broth microdilution method; assay type: functional, Salmonella enterica subsp. enterica serovar Typhi; conditions: Salmonella enterica
[7] = tested on: Bacillus subtilis; test: Antibacterial activity against Bacillus subtilis MTCC 441 assessed as growth inhibition after overnight incubation by NCCLS broth microdilution method; assay type: functional; in short: as §2
[8] = tested on: Candida albicans; test: Antifungal activity against Candida albicans MTCC 227 assessed as growth inhibition after overnight incubation by NCCLS broth microdilution method; assay type: functional; in short: as §2
[9] = Toxicity in brine shrimps cysts assessed as mortality at 40 ug/mL after 24 hrs relative to control; assay type: organism-based; conditions: artemia, in vivo
[10] = Antioxidant activity of the compound assessed as ascorbic acid equivalent of ferric tripyridyl triazine reducing activity at 200 ug/mL after 15 mins by FRAP assay; assay type: functional
In short: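 FRAP, modified Benzie and Strain method. Fe(III)-TPTZ reagent made with TPTZ in 40 mM HCl, FeCl3 solution and acetate buffer pH 3.6. 200 µL sample solution mixed with 3 mL reagent and held 15 min at 37 °C. Fe(II)-TPTZ read at 593 nm against an ascorbic acid standard, expressed as ascorbic acid equivalents (mmol/100 g compound).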

[11] = tested on: Aspergillus fumigatus; test: Antifungal activity against Aspergillus fumigatus MTCC 3008 assessed as growth inhibition after overnight incubation by NCCLS broth microdilution method; assay type: functional; in short: as §2
[12] = Toxicity in brine shrimps cysts assessed as mortality at 50 ug/mL after 24 hrs relative to control; assay type: organism-based; conditions: artemia, in vivo
[13] = Toxicity in brine shrimps cysts assessed as mortality after 24 hrs relative to control; assay type: organism-based; conditions: artemia, in vivo
[14] = Toxicity in brine shrimps cysts assessed as mortality at 5 ug/ml after 24 hrs relative to control; assay type: organism-based; conditions: artemia, in vivo
[15] = Toxicity in brine shrimps cysts assessed as mortality at 30 ug/mL after 24 hrs relative to control; assay type: organism-based; conditions: artemia, in vivo
[16] = tested on: Vibrio cholerae; test: Antibacterial activity against Vibrio cholerae MTCC 3906 assessed as growth inhibition after overnight incubation by NCCLS broth microdilution method; assay type: functional
[17] = tested on: Streptococcus pneumoniae; test: Antibacterial activity against Streptococcus pneumoniae MTCC 1936 assessed as growth inhibition after overnight incubation by NCCLS broth microdilution method; assay type: functional; in short: as §2
[18] = Toxicity in brine shrimps cysts assessed as mortality at 10 ug/mL after 24 hrs relative to control; assay type: organism-based; conditions: artemia, in vivo

| SMILES | inhibition of growth at 250 µg/mL [1] [%] | MIC [2] [µg/mL] | MIC [3] [µg/mL] | mortality at 24 h, 20 ug/mL [4] [%] | MIC [5] [µg/mL] | MIC [6] [µg/mL] | MIC [7] [µg/mL] | MIC [8] [µg/mL] | mortality at 24 h, 40 ug/mL [9] [%] | Activity [10] [equiv] | MIC [11] [µg/mL] | mortality at 24 h, 50 ug/mL [12] [%] | LC50 at 24 h [13] [µg/mL] | mortality at 24 h, 5 ug/ml [14] [%] | mortality at 24 h, 30 ug/mL [15] [%] | MIC [16] [µg/mL] | MIC [17] [µg/mL] | mortality at 24 h, 10 ug/mL [18] [%] |
| --- | --- | --- | --- | --- | --- | --- | --- | --- | --- | --- | --- | --- | --- | --- | --- | --- | --- | --- |
| CO[C@H]1/C=C/O[C@@]2(C)Oc3c(C)c(O)c4c(O)c(c(/C=N/N5CCN(C)CC5)c(O)c4c3C2=O)NC(=O)/C(C)=C\C=C\[C@H](C)[C@H](O)[C@@H](C)[C@@H](O)[C@@H](C)[C@H](OC(C)=O)[C@@H]1C [RIFAMPIN] | 98 | 40 (≈ 48.6 µM) |  |  |  |  |  |  |  |  |  |  |  |  |  |  |  |  |
| Cc1ccc2nc(Oc3ccc(C#N)cc3)c(C3C(C#N)=C(N)N(c4cc(F)ccc4F)C4=C3C(=O)CC(C)(C)C4)cc2c1 (centres undefined) | 99 | 62.5 (≈ 106 µM) | 100 (≈ 170 µM) | 20 | 62.5 (≈ 106 µM) | 200 (≈ 340 µM) | 200 (≈ 340 µM) | > 1000 | 70 | 13.9 | > 1000 | 80 | 27.5 (≈ 46.8 µM) | 0 | 50 | 25 (≈ 42.5 µM) | 100 (≈ 170 µM) | 10 |
| CC1(C)CC(=O)C2=C(C1)N(c1cccc(C(F)(F)F)c1)C(N)=C(C#N)C2c1cc2cc(Cl)ccc2nc1Oc1ccc(C#N)cc1 (centres undefined) | 98 | 62.5 (≈ 97.6 µM) | 250 (≈ 391 µM) | 40 | 125 (≈ 195 µM) | 125 (≈ 195 µM) | 250 (≈ 391 µM) | > 1000 | 70 | 7.13 | 1000 (≈ 1560 µM) | 80 | 23.3 (≈ 36.5 µM) | 10 | 50 | 100 (≈ 156 µM) | 125 (≈ 195 µM) | 20 |
| N#CC1=C(N)N(c2ccc(F)c(F)c2)C2=C(C(=O)CCC2)C1c1cc2cc(Cl)ccc2nc1Oc1ccc(C#N)cc1 (centres undefined) | 95 | 100 (≈ 172 µM) | 200 (≈ 345 µM) | 60 | 200 (≈ 345 µM) | 250 (≈ 431 µM) | 125 (≈ 216 µM) | 1000 (≈ 1720 µM) | 80 | 2.97 | > 1000 | 90 | 14.1 (≈ 24.3 µM) | 20 | 70 | 100 (≈ 172 µM) | 200 (≈ 345 µM) | 40 |
| N#CC1=C(N)N(c2cccc(C(F)(F)F)c2)C2=C(C(=O)CCC2)C1c1cc2cc(Cl)ccc2nc1Oc1ccc(C#N)cc1 (centres undefined) | 99 | 25 (≈ 40.8 µM) | 200 (≈ 327 µM) | 20 | 250 (≈ 408 µM) | 200 (≈ 327 µM) | 200 (≈ 327 µM) | 1000 (≈ 1630 µM) | 50 | 5.15 | 1000 (≈ 1630 µM) | 70 | 37.8 (≈ 61.7 µM) | 0 | 40 | 62.5 (≈ 102 µM) | 62.5 (≈ 102 µM) | 10 |
| COc1ccc2nc(Oc3ccc(C#N)cc3)c(C3C(C#N)=C(N)N(c4cc(F)ccc4F)C4=C3C(=O)CCC4)cc2c1 (centres undefined) | 35 |  | 125 (≈ 217 µM) |  | 250 (≈ 434 µM) | 100 (≈ 174 µM) | 200 (≈ 347 µM) | 1000 (≈ 1740 µM) |  | 278 | 1000 (≈ 1740 µM) |  |  |  |  | 250 (≈ 434 µM) | 125 (≈ 217 µM) |  |
| Cc1ccc2nc(Oc3ccc(C#N)cc3)c(C3C(C#N)=C(N)N(c4cccc(C(F)(F)F)c4)C4=C3C(=O)CC(C)(C)C4)cc2c1 (centres undefined) | 93 | 125 (≈ 202 µM) | 250 (≈ 403 µM) | 50 | 100 (≈ 161 µM) | 100 (≈ 161 µM) | 100 (≈ 161 µM) | > 1000 | 80 | 339 | 1000 (≈ 1610 µM) | 90 | 17.1 (≈ 27.7 µM) | 10 | 70 | 125 (≈ 202 µM) | 125 (≈ 202 µM) | 30 |
| N#Cc1ccc(Oc2nc3ccc(Cl)cc3cc2C=O)cc1 | 61 |  | 125 (≈ 405 µM) |  | 250 (≈ 810 µM) | 200 (≈ 648 µM) | 125 (≈ 405 µM) | > 1000 |  | 34.9 | 250 (≈ 810 µM) |  |  |  |  | 200 (≈ 648 µM) | 125 (≈ 405 µM) |  |
| NNC(=O)c1ccncc1 [ISONIAZID] | 99 | 0.2 (≈ 1.46 µM) |  |  |  |  |  |  |  |  |  |  |  |  |  |  |  |  |
| Cc1ccc2nc(Oc3ccc(C#N)cc3)c(C3C(C#N)=C(N)N(c4ccc(F)c(F)c4)C4=C3C(=O)CCC4)cc2c1 (centres undefined) | 27 |  | 100 (≈ 179 µM) |  | 200 (≈ 357 µM) | 250 (≈ 447 µM) | 200 (≈ 357 µM) | 250 (≈ 447 µM) |  | 243 | 500 (≈ 894 µM) |  |  |  |  | 200 (≈ 357 µM) | 250 (≈ 447 µM) |  |
